Screening data as filed in PubChem BioAssay.
Rows were chosen to be rich in hits. Some 12% of all compounds tested hit in one or more screens of this group.
RAM network inh – inhibitors of the yeast RAM network. 190,000 tested, 1.8% active. S. cerevisiae dse1pr::URA3 reporter, 5-FOA growth OD615, 2 d; analog-sensitive cbk1-as2 kinase mutant strain. AID 868. inhibition, % at 50 µM;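 active = inhibition above a set limit, 3 SD over mean compound inhibition, cut at about 8.4% in these data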;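 note: 0% = DMSO-only wells with no growth and 100% = 10 µM 1-NA-PP1 full growth; inhibition rescues growth on 5-FOA so higher OD means more RAM inhibition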
L major viab – inhibitors of Leishmania major promastigote growth. AID 1063. 200,000 tested, 9% active. Leishmania major promastigotes, resazurin fluorescence viability. inhibition, % at 10 µM; in the data active = inhibition above about 50%;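 note: promastigotes grown with compound for 44 hours at 28 °C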
WT yeast gro inh – growth inhibition of WT yeast, mitochondrial fusion screen | mitochondrial fusion phenotypic screen, WT strain | 190,000 tested, 2.1% active | inhibition, % at 10 µM; in the data active = inhibition above about 58%; tested in S. cerevisiae
ABCB1 block – inhibitors of human ABCB1 transporter, ABCG2 counter-screen; P08183; CCRF-Adr cells, JC-1 efflux, flow cytometry; inhibition, % at 6.6 µM; 190,000 tested, 0.067% active; AID 1326; in the data active = inhibition above about 40%;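 note: 0% = vehicle and 100% = reference inhibitor; higher value means more JC-1 retained so stronger ABCB1 efflux block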
ABCG2 inh – human ABCG2 inhibition, ABCB1 as counter-screen; inhibition, % at 6.6 µM; AID 1325; 190,000 tested, 0.1% active; IgMXP3 cells, JC-1 efflux, flow cytometry; Q9UNQ0;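 active = inhibition above 80%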;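 note: 0% = DMSO and 100% = nicardipine control wells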
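test system = two drug-resistant human cell lines, ABCG2 and ABCB1 | amount = 3 million cells/mL final, two lines in 1:1 ratio | reagent = JC-1 transporter substrate | doses = one concentration, 6.6 µM final | incubation = 10 min at 25 °C | signal = flow cytometric JC-1 green MFI at 530 nm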
RAM 5-FOA – RAM network inhibitors in efflux-deficient yeast. shares compounds with RAM network inh. S. cerevisiae efflux-deficient reporter strain, 5-FOA growth OD615, 2 days. max inhibition, %. 1,200 tested, under 10 active. AID 1305; call rule not given here;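 note: plate controls were vehicle for no effect and reference inhibitor for full effect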
* = called active by the depositor; nt = no result shown.

SMILES | RAM network inh | L major viab | WT yeast gro inh | ABCB1 block | ABCG2 inh | RAM 5-FOA
CCOC(=O)c1ccccc1NC(=O)c1c(O)c2ccccc2n(CC)c1=O | 11.4* | -4.3 | 13.9 | 0.2 | 3.4 | 1.7
O=C(C(Sc1ccccc1)c1ccccc1)N1CCN(c2ccccc2)CC1 (stereo not drawn) | 21.4* | 24.4 | 32.0 | 1.5 | 5.6 | 1.5
CCOC(=O)c1c(CSc2ccccc2)n(C)c2cc(Br)c(OCC(O)CNC(CO)(CO)CO)cc12 (stereo not drawn) | 2.2 | -3.7 | -13.9 | 0.8 | 10.2 | nt
COc1ccc(CCNC(=O)c2ccc(-c3ccc([N+](=O)[O-])cc3)o2)cc1OC | 11.4* | -2.1 | -10.8 | 1.1 | 17.9 | 1.7
COc1ccc(-c2ccc(-c3noc(-c4ccccc4C)n3)c(OC)n2)cc1 | 16.1* | 9.5 | 2.2 | nt | nt | 3.5
CCN1CCN(CC(O)COC(C)C)CC1 (stereo not drawn) | 0.2 | -0.7 | nt | 0.2 | -0.6 | nt
CCCCn1c(O)c(/C=C/C=C/C=Nc2ccccc2)sc1=S | 13.2* | 32.7 | -1.4 | -1.3 | -11.9 | 5.9
CCC1CCCCN1S(=O)(=O)c1ccc(S(=O)(=O)N(Cc2cccs2)C2CC2)cc1 (stereo not drawn) | 12.6* | 100.2* | -63.2 | 1.8 | 3.2 | 2.2
COc1ccccc1N1C(=O)CCC1(C#N)c1ccccc1 (stereo not drawn) | -0.9 | -5.7 | 8.2 | 1.5 | 6.3 | nt
O=C(CCc1ccc(CCC(=O)c2cccs2)s1)c1cccs1 | 16.7* | -7.9 | -26.8 | 0.3 | 3.1 | 3.6
COc1ccccc1NC(=O)/C=C/c1ccc2c(c1)OCO2 | -0.5 | 10.9 | 0.5 | 0.5 | 3.8 | nt
CCOP(=O)(OCC)c1nc(-c2cccc3ccccc23)oc1NCc1ccc(OC)cc1 | 12.9* | 70.7* | 17.4 | 0.9 | 6.5 | 2.5
Cc1ccccc1OCC(=O)OCC(=O)c1ccc(OC(=O)c2ccccc2)cc1 | 13.6* | -6.3 | -25.2 | 2.0 | 13.2 | 2.8
CC(=O)Oc1cccc(N2C(=O)c3ccc(C(=O)Nc4c[nH]c(=O)[nH]c4=O)cc3C2=O)c1 | 12.5* | -7.4 | 1.4 | 0.8 | 1.2 | 2.8
O=C(CN(Cc1ccccc1F)S(=O)(=O)c1ccc(Cl)cc1)NCCC1=CCCCC1 | 12.2* | 1.9 | 6.2 | 2.5 | 4.3 | 1.5
CCCCN(CCCC)S(=O)(=O)c1ccc(NC(=O)c2cccs2)cc1 | 16.2* | 93.8* | -2.6 | 1.7 | 4.7 | 2.9
COc1ccc(C(C)(C)C)cc1NC(=O)COC(=O)c1cc(SC)ccc1Cl | 13.2* | 2.8 | 0.3 | 1.2 | 39.0 | 4.1
COc1ccc(C(=O)Nc2nc(-c3cccs3)cs2)cc1 | 7.0 | 3.0 | 54.1 | 1.6 | 17.8 | nt
CCc1cccc2sc(NC(=O)c3ccc(N4C(=O)CCC4=O)cc3)nc12 | 3.4 | -5.2 | 4.7 | -0.1 | 1.4 | nt
CC(Oc1cc(-c2ccccc2)cc2ccccc12)C(=O)N1CCOCC1 (stereo not drawn) | 3.6 | 18.8 | -13.7 | 0.7 | 2.6 | nt
Cc1ccc(-c2csc(N(CC3CCCO3)C(=O)c3ccco3)n2)cc1 (stereo not drawn) | 13.3* | 75.8* | 69.4* | 2.5 | 5.3 | 2.9
Cc1nn(C)c(C(=O)NN)c1Cl | -0.4 | -6.8 | 3.4 | 0.2 | 0.0 | nt
COc1ccc(S(=O)(=O)N2CCOCC2)cc1NC(=O)Cn1nnc2ccccc2c1=O | 1.8 | 5.5 | 12.0 | -0.3 | 10.1 | nt
COc1cccc(-c2ccc(C#N)c(OC(=O)c3c(Cl)cccc3Cl)n2)c1 | 12.2* | 14.0 | 62.3* | 0.2 | 2.2 | 1.5
COc1ccc(C(O)Cn2c(=N)n(CCCN(C)C)c3ccccc32)cc1 (stereo not drawn) | 1.6 | 0.3 | -2.4 | 1.3 | 8.9 | nt
SMILES | RAM network inh | L major viab | WT yeast gro inh | ABCB1 block | ABCG2 inh | RAM 5-FOA
COc1ccccc1CNC(=O)C(NS(=O)(=O)c1ccc2c(c1)OCCO2)C(C)C (stereo not drawn) | 3.6 | 28.3 | 1.4 | 0.0 | -1.5 | nt
O=c1c2ccccc2nc(SCc2cccc(F)c2)n1-c1cccc(S(=O)(=O)N2CCCC2)c1 | 12.7* | 15.1 | 6.5 | 0.4 | -1.1 | 1.9
Cc1cc(NC(=O)c2ccc(S(=O)(=O)N3CCCC3)cc2)nc2c1c(=O)oc1ccccc12 | 1.9 | 16.0 | -4.3 | -0.1 | 0.0 | nt
N#C/C(C(=O)N1CCOCC1)=C1/SC(Cc2ccccc2Cl)C(=O)N1c1ccccc1 (stereo not drawn) | 1.4 | -8.5 | -16.8 | 2.0 | 1.9 | nt
N#Cc1cnc(SCC(=O)NNC(=O)COc2cccc3ccccc23)nc1N | 0.4 | -7.0 | -24.8 | -0.5 | -2.5 | nt
O=c1c2ccccc2c(-c2ccccc2)nn1Cc1ccc(Cl)cc1 | 14.2* | 4.5 | 50.5 | 0.9 | 4.0 | 1.7
